pIC50: −log10 of the molar value. Activity calls are given as the source filed them. The calls are words filed in the database; no cut-off is given here.
What was measured:
MCF7 [1] = test: Antiproliferative activity against human MCF7 cells after 24 hrs of drug exposure followed by irradiation at 366 nanometer for 20 mins and subsequent incubation of 72 hrs in drug free media; assay type: functional, cell-based; settings: MCF7, light or radiation study
Summary of the method: (§1)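 Cells grown in MEM with 10% FCS at 37 °C, 5% CO2. Seeded for 48 h (HT-29) or 72 h (MCF-7) before drug. Graded concentrations were tested in six replicates. Continuous runs lasted 72 h (HT-29) or 96 h (MCF-7). Short runs used 24 h drug, then drug-free medium, optionally irradiated 20 min at 366 nm (4 W lamp, 5 cm). Biomass read by crystal violet. IC50 is the mean of ≥2 independent experiments.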

DNA [2] = test: Binding affinity to calf thymus DNA assessed as change in melting temperature at concentration of 0.1 [compound]/[DNA]; assay type: nucleic-acid assay; settings: Bos taurus
Summary of the method: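 CT DNA at 200 µM nucleotide with compound at 20 µM in 10 mM phosphate buffer, pH 7.2, 1% DMSO. Melting followed at 260 nm in 1 °C steps. Tm taken as the midpoint from first-derivative curves. ΔTm accurate within ±1 °C.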

MCF7 [3] = test: Antiproliferative activity against human MCF7 cells after 96 hrs by crystal violet staining; assay type: functional, cell-based; settings: MCF7, 96 h; summary of the method: as §1
MCF7 [4] = test: Antiproliferative activity against human MCF7 cells after 24 hrs of drug exposure followed by 72 hrs incubation in drug free media; assay type: functional, cell-based; summary of the method: as §1
Escherichia coli = test: Induction of photocleave of Escherichia coli pBR322 DNA after irradiation for 2 hrs at 265 nanometer; settings: in the assay text read “365 nanometer” for “265 nanometer”
Summary of the method: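 pBR322 supercoiled plasmid (0.25 µg) in Tris–HCl pH 7.5 with compound at 50 µM (DMSO stock). Irradiated 2 h at 365 nm (8 W, 10 cm). Run on 1% agarose, ethidium bromide stain. Nicked/linear DNA quantified as percentage of total, mean of two experiments.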

HeLa = test: Reduction of topoisomerase 2alpha protein level in human HeLa cells by Western blotting; assay type: functional, cell-based
HT-29 [5] = test: Antiproliferative activity against human HT29 cells after 72 hrs by crystal violet staining; assay type: functional, cell-based; settings: HT-29, 72 h; summary of the method: as §1
HT-29 [6] = test: Antiproliferative activity against human HT29 cells after 24 hrs of drug exposure followed by 48 hrs incubation in drug free media; assay type: functional, cell-based; summary of the method: as §1
HT-29 [7] = test: Antiproliferative activity against human HT29 cells after 24 hrs of drug exposure followed by irradiation at 366 nanometer for 20 mins and subsequent incubation of 48 hrs in drug free media; assay type: functional, cell-based; settings: HT-29, light or radiation study; summary of the method: as §1
DNA [8] = test: Binding affinity to calf thymus DNA assessed as decrease in helical B conformation at 245 nanometer wavelength by circular dichroism; assay type: nucleic-acid assay; settings: Bos taurus
Summary of the method: (§2)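 CD spectra of CT DNA (200 µM nucleotide) after 60 min incubation with 20 µM compound. Recorded after equilibration, when ellipticity no longer changed. DNA concentration set by ε260 = 6600 M^-1 cm^-1.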

DNA [9] = test: Binding affinity to calf thymus DNA assessed as increase in base stacking at 275 nanometer wavelength by circular dichroism; assay type: nucleic-acid assay; settings: Bos taurus; summary of the method: as §2

pIC50 (MCF7 [1]) | ΔTm (DNA [2]) [°C] | pIC50 (MCF7 [3]) | pIC50 (MCF7 [4]) | Activity (Escherichia coli) | pIC50 (HT-29 [5]) | pIC50 (HT-29 [6]) | pIC50 (HT-29 [7]) | Activity (DNA [8]) | Activity (DNA [9]) | Structure (SMILES) | Activity (HeLa)
5.62 | 3 | 5.57 | 5.14 | Active | 5.36 | 5.26 | 5.74 |  |  | CN(C)CCN1C(=O)c2cccc3c(Sc4nc5ccccc5s4)ccc(c23)C1=O | Active
< 4.30 | 2 | < 4.30 | < 4.30 | Active |  | < 4.30 | < 4.30 |  |  | CCSc1ccc2c3c(cccc13)C(=O)N(CCS)C2=O | 
6.74 |  | 6.70 | 6.77 |  | 6.21 | 6.64 | 6.68 |  |  | CN(C)CCN1C(=O)c2cccc3c2c(cc2c4ccccc4sc32)C1=O | Active
5.77 | 7 | 5.47 | 5.17 | Active | 5.39 | 5.32 | 5.89 | Active | Active | CN(C)CCN1C(=O)c2cccc3c(SCc4ccccc4)ccc(c23)C1=O | inactive
5.37 | 8 | 5.36 | 5.35 | Active | 5.72 | 5.66 | 5.60 | Active | Active | CCSc1ccc2c3c(cccc13)C(=O)N(CCN(C)C)C2=O | Active
5.40 | 8 | 5.59 | 5.24 | Active | 5.34 | 5.37 | 5.52 | Active | Active | CCCCSc1ccc2c3c(cccc13)C(=O)N(CCN(C)C)C2=O | inactive
4.95 | 6 | 5.35 | 4.94 | Active | 5.46 | 5.14 | 5.28 |  |  | CN(C)CCN1C(=O)c2cccc3cccc(c23)C1=O | Active
5.31 | 9 | 5.59 | 5.32 | Active | 5.54 | 5.55 | 5.55 | Active |  | CN(C)CCN1C(=O)c2cccc3c(Sc4ccccc4N)ccc(c23)C1=O | Active

Source: ChEMBL document CHEMBL1155931, “Sulfur-substituted naphthalimides as photoactivatable anticancer agents: DNA interaction, fluorescence imaging, and phototoxic effects in cultured tumor cells” (Bioorg Med Chem, 2008)
